What was measured:
[1] = target: Voltage-gated inwardly rectifying potassium channel KCNH2 (Homo sapiens, UniProt Q12809); test: Displacement of labeled MK-499 from cloned hERG channel expressed in HEK cells; format: cell-based, HEK293
[2] = target: Substance-P receptor (Homo sapiens, UniProt P25103); test: Displacement of [125I] labeled substance P from human cloned NK1 receptor expressed in CHO cells; format: cell-based
Summary of the method: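 Radioligand displacement assay: [¹²⁵I]-labelled substance P bound to cloned human NK1 receptor expressed in CHO cells, measured as the concentration giving IC50; mean ± SD of three determinations.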

[3] = tested on: Gerbil, jird; test: Inhibition of GR-73632-induced foot tapping in gerbil at 3 mg/kg, po after 1 hr; format: functional, Meriones; parameters: Activity: scale not given: the % may be the effect or the level left; settings: for Activity: dose 3 mg/kg; for ED50: Meriones, 1 h, read-out: ID50 (the source's name)
Summary of the method: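 Gerbils dosed orally 1 h before central challenge with the NK1 agonist GR73632, with foot-tapping scored. Plasma drug level at 1 h measured by LC–MS/MS after protein precipitation.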

[4] = tested on: Gerbil, jird; test: Inhibition of GR-73632-induced foot tapping in po dosed gerbil after 1 hr; format: functional; settings: Meriones, read-out: ID50 (the source's name)
Summary of the method: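 Gerbils dosed orally 1 h before central challenge with the NK1 agonist GR73632, with foot-tapping scored. […] Plasma drug level at 1 h measured by LC–MS/MS after protein precipitation.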

[5] = Clearance in rat; format: ADME, organism-based; settings: in vivo
[6] = Half life in rat; format: ADME, organism-based; settings: in vivo

Voltage-gated inwardly rectifying potassium channel KCNH2, sequence (Q12809 whole entry): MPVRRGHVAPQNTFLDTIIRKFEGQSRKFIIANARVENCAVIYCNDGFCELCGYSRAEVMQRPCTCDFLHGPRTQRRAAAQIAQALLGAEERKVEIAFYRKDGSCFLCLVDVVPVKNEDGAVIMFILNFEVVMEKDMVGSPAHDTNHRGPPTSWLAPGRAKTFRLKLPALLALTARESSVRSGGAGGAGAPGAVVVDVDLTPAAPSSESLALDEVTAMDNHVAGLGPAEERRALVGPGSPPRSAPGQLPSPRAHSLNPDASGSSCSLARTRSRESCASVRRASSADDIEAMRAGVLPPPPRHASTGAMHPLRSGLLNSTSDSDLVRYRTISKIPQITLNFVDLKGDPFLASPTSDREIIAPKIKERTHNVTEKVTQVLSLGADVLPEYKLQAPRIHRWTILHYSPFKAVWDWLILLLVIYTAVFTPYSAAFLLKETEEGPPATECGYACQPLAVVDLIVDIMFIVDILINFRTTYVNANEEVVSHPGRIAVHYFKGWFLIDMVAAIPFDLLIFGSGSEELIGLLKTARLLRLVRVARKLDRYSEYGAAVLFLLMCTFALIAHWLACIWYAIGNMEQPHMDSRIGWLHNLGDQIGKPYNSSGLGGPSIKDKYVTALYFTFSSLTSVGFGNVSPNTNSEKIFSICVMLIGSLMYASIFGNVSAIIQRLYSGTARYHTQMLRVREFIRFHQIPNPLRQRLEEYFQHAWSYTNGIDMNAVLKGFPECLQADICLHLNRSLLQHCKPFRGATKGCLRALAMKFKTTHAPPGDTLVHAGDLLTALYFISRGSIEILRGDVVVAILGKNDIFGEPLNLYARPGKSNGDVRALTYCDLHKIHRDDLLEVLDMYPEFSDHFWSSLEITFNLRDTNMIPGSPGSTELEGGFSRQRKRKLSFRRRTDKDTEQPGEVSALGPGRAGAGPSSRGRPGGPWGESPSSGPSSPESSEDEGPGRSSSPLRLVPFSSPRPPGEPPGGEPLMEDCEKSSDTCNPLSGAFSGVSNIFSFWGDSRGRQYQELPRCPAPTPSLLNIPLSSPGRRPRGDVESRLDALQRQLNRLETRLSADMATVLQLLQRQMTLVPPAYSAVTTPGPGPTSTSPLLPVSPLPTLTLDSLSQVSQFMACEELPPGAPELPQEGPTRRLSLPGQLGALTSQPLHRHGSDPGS
Substance-P receptor, sequence (P25103 whole entry): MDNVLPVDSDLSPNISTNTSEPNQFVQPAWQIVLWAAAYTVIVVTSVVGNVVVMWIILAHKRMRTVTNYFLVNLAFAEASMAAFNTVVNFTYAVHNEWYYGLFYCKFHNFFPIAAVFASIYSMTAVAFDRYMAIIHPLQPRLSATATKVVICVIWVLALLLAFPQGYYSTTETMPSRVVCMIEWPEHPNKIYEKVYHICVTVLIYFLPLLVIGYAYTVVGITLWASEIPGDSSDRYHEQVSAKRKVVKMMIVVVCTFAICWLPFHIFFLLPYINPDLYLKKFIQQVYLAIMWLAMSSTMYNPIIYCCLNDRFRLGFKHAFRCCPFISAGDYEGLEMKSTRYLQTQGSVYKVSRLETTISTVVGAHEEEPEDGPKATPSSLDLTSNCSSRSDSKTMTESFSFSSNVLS

SMILES | IC50 [2] [nM] | Ki [1] [nM] | Activity [3] [%] | other results
C[C@@H](O[C@H]1CCC(=O)N(C)[C@@H](C)[C@@H]1c1ccc(F)cc1)c1cc(C(F)(F)F)cc(C(F)(F)F)c1 | – | 6700 | – | –
C[C@@H]1C[C@H](O[C@H](C)c2cc(C(F)(F)F)cc(C(F)(F)F)c2)[C@@H](c2ccc(F)cc2)CC(=O)N1 | 0.41 | – | 64 | –
C[C@@H]1C[C@H](O[C@H](C)c2cc(C(F)(F)F)cc(C(F)(F)F)c2)[C@@H](c2ccc(F)cc2)CNC1=O | 0.23 | 2400 | – | –
C[C@@H](O[C@H]1CCn2c(O)nnc2C[C@@H]1c1ccc(F)cc1)c1cc(C(F)(F)F)cc(C(F)(F)F)c1 | 0.22 | > 9000 | – | ED50 [3]: 0.8 mg/kg
C[C@@H](O[C@H]1CCc2nccn2C[C@@H]1c1ccc(F)cc1)c1cc(C(F)(F)F)cc(C(F)(F)F)c1 | 0.28 | – | 4 | –
C[C@@H]1C[C@H](O[C@H](C)c2cc(C(F)(F)F)cc(C(F)(F)F)c2)[C@@H](c2ccc(F)cc2)CN(C)C1=O | – | – | 5 | –
C[C@@H](O[C@H]1CCn2ccnc2C[C@@H]1c1ccc(F)cc1)c1cc(C(F)(F)F)cc(C(F)(F)F)c1 | – | 1400 | 0 | –
C[C@@H]1C[C@H](O[C@H](C)c2cc(C(F)(F)F)cc(C(F)(F)F)c2)[C@@H](c2ccc(F)cc2)CC(=O)N1C | 0.49 | > 9000 | 8 | –
C[C@@H]1NC(=O)CC[C@H](O[C@H](C)c2cc(C(F)(F)F)cc(C(F)(F)F)c2)[C@H]1c1ccc(F)cc1 | – | > 9000 | – | –

The next lines start with results.

IC50 [2] [nM] | SMILES | Ki [1] [nM] | Activity [3] [%] | other results
0.64 | C[C@@H](O[C@H]1CCNC(=O)C[C@@H]1c1ccc(F)cc1)c1cc(C(F)(F)F)cc(C(F)(F)F)c1 | > 9000 | 0 | –
0.14 | C[C@@H](O[C@H]1CCC(=O)NC[C@@H]1c1ccc(F)cc1)c1cc(C(F)(F)F)cc(C(F)(F)F)c1 | > 9000 | – | ED50 [4]: 1.06 mg/kg; clearance [5]: 33 mL/min/kg; half-life [6]: 5.6 h
0.53 | C[C@@H](O[C@H]1CCN(C)C(=O)C[C@@H]1c1ccc(F)cc1)c1cc(C(F)(F)F)cc(C(F)(F)F)c1 | > 9000 | – | –
0.12 | C[C@@H](O[C@H]1CCC(=O)N(C)C[C@@H]1c1ccc(F)cc1)c1cc(C(F)(F)F)cc(C(F)(F)F)c1 | – | – | ED50 [3]: 0.64 mg/kg

From ChEMBL document CHEMBL1147801, “NK1 antagonists based on seven membered lactam scaffolds” (Bioorg Med Chem Lett, 2006)
